Results published in article PMC3530929 (Journal of medicinal chemistry, 2012).
“Also recorded” adds a separate entry of the source.

What was measured:
[1] = biological target: T1, chymotrypsin-like (CT-L) activity of the 20S proteasome (Oryctolagus cuniculus, UniProt G1T4Q9); experiment: In vitro CT-L proteasome inhibition, fluorogenic assay; format: biochemical, rabbit; conditions: for IC50: CT-L inhibitory activity IC50, in vitro
T1 sequence (G1T4Q9 60-263): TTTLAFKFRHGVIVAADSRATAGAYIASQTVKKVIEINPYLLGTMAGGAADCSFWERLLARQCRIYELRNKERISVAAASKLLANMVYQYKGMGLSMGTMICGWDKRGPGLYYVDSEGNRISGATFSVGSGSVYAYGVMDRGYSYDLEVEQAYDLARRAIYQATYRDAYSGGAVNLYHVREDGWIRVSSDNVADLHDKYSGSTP

[2] = Stability in biological media by HPLC; format: physicochemical; conditions: DMEM and RPMI-1640 without serum, 10 μM, 1% DMSO, 37 °C, 1, 3, 5, 7 days
Procedure, shortened: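 A 1 mM DMSO stock from fresh powder was diluted into serum-free DMEM or RPMI (10 μM final, 1% DMSO), with 5 replicates per medium, and kept at 37 °C. Vials were removed on days 1, 3, 5 and 7, chilled to 0 °C on ice and analysed at once by HPLC. Conditions: C18, 5 μm, 4.6×150 mm, isocratic 35% or 50% CH3CN/water with 0.1% TFA depending on compound, 1 ml/min, 30 min. Peak area was plotted against day.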

[3] = biological target: T2, trypsin-like (T-L) activity of the proteasome (Oryctolagus cuniculus, UniProt G1SWK8); experiment: In vitro T-L proteasome inhibition, fluorogenic assay; format: biochemical, rabbit; conditions: read-out: T-L inhibition at 10 μM (cells printed ND)
T2 sequence (G1SWK8 1-271): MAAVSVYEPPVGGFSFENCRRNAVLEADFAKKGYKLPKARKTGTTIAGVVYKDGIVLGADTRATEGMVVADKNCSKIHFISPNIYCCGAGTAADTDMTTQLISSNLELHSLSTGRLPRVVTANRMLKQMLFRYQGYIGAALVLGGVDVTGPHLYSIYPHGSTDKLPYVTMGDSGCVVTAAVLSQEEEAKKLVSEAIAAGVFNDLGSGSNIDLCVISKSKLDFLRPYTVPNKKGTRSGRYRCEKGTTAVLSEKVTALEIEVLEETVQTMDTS

[4] = tested on: rabbit 20S proteasome CT-L activity; experiment: Dialysis using purified rabbit 20S proteasome; format: biochemical; conditions: for mode of CT-L proteasome inhibition (reversible or irreversible): concluded from dialysis; for recovery of CT-L activity during dialysis: dialysis up to 18 h at 4 °C
Procedure, shortened: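 Test compound at 10 μM, or 0.1% DMSO vehicle, was added to rabbit 20S proteasome (1.5 nM final) in 50 mM Tris-HCl pH 7.6 and held 30 min at room temperature. The mixture was dialysed (3,500 MWCO) against assay buffer at 4 °C and sampled at 0, 0.5, 1, 4, 8 and 18 h. CT-L activity was assayed per the earlier method and normalised to the DMSO control.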

[5] = Stability at room temperature; format: physicochemical; conditions: for stability at room temperature: 1H NMR in deuterated DMSO up to 3 weeks, HPLC and LCMS in tris buffer
[6] = tested on: ubiquitinated cellular proteins in MDA-MB-468 cells; experiment: Ubiquitination by Western blot analysis; format: cell-based, human; conditions: MDA-MB-468, 11 hours, various concentrations

**Q.** For `O=S(=O)(Nc1cc(Sc2nnn[nH]2)c(O)c2ccccc12)c1ccc(C2CCCCC2)cc1` [Compound 15h, N-(3-(1H-tetrazol-5-ylthio)-4-hydroxynaphthalen-1-yl)-4-cyclohexylbenzenesulfonamide], which IC50 [1] is on record?
**A.** ~200 nM

**Q.** What about the “fold improved CT-L inhibitory activity” value ([1]; compared with compound 1) of the same compound?
**A.** up to 20 fold

**Q.** Which results are given for `O=S(=O)(Nc1cc(Sc2nnn[nH]2)c(O)c2ccccc12)c1ccc(Oc2ccccc2)cc1` [Compound 15k, N-(3-(1H-tetrazol-5-ylthio)-4-hydroxynaphthalen-1-yl)-4-phenoxybenzenesulfonamide]?
**A.** stability in biological media (HPLC peak area) [2]: stable up to 7 days at 37 °C; fold improved CT-L inhibitory activity ([1]; compared with compound 1): up to 20 fold

**Q.** For `O=S(=O)(Nc1cc(Sc2nnn[nH]2)c(O)c2ccccc12)c1ccc(-c2ccccc2)cc1` [Compound 15e, N-(3-(1H-tetrazol-5-ylthio)-4-hydroxynaphthalen-1-yl)biphenyl-4-sulfonamide], which IC50 [1] is on record?
**A.** ~200 nM

**Q.** What about the “fold improved CT-L inhibitory activity” value ([1]; compared with compound 1) of the same compound?
**A.** up to 20 fold

**Q.** Which results are given for `O=C(O)CSc1cc(NS(=O)(=O)c2cccs2)c2ccccc2c1O` [Compound 1, 2-(1-Hydroxy-4-(thiophene-2-sulfonamido)naphthalen-2-ylthio)acetic acid]?
**A.** stability in biological media (HPLC peak area) [2]: stable up to 7 days at 37 °C; inhibition at 10 µM [3]: < 70%; mode of CT-L proteasome inhibition (reversible or irreversible) [4]: irreversibly; also recorded: irreversible; recovery of CT-L activity during dialysis [4]: did not show any recovery; stability at room temperature [5]: stable at room temperature for up to two weeks; impurities (oxidized material) after 2 weeks ([5]; room temperature, after 2 weeks): 3–5%

**Q.** With `O=S(=O)(Nc1cc(Sc2nnn[nH]2)c(O)c2ccccc12)c1ccc(-c2ccc(F)cc2)cc1` [Compound 15j, N-(3-(1H-tetrazol-5-ylthio)-4-hydroxynaphthalen-1-yl)-4′-fluorobiphenyl-4-sulfonamide] as the compound, how does the IC50 [1] read?
**A.** ~200 nM

**Q.** What about the “fold improved CT-L inhibitory activity” value ([1]; compared with compound 1) of the same compound?
**A.** up to 20 fold

**Q.** With `O=C(O)CCSc1cc(NS(=O)(=O)c2cccs2)c2ccccc2c1O` [Compound 11d, 3-(1-Hydroxy-4-(thiophene-2-sulfonamido)naphthalen-2-ylthio)propanoic acid] as the compound, how does the “fold decreased potency (CT-L)” value ([1]; extended side chain, compared with compound 1) read?
**A.** 2 fold

**Q.** Which “fold improved CT-L inhibitory activity” value ([1]; compared with compound 1) does the source give for `O=S(=O)(Nc1cc(Sc2ncn[nH]2)c(O)c2ccccc12)c1ccc(Oc2ccccc2)cc1` [Compound 29, N-(3-(1H-1,2,4-triazol-3-ylthio)-4-hydroxynaphthalen-1-yl)-4-phenoxybenzenesulfonamide] here?
**A.** up to 20 fold

**Q.** And the “selectivity for CT-L over T-L activity” value ([1]; in vitro)?
**A.** 28 fold

**Q.** For `O=S(=O)(Nc1cc(Sc2nnc[nH]2)c(O)c2ccccc12)c1ccc(-c2ccccc2)cc1` [Compound 25], which “stability at room temperature” value [5] is on record?
**A.** stable at room temperature for up to two weeks

**Q.** With `O=C(O)CSc1ccc(NS(=O)(=O)c2cccs2)c2ccccc12` [Compound 23, 2-(4-(Thiophene-2-sulfonamido)naphthalen-1-ylthio)acetic acid] as the compound, how does the IC50 [1] read?
**A.** > 100000 nM

**Q.** For `O=S(=O)(Nc1cc(Sc2nnn[nH]2)c(O)c2ccccc12)c1ccc(-c2ccc(C(F)(F)F)cc2)cc1` [Compound 39, N-(3-(1H-tetrazol-5-ylthio)-4-hydroxynaphthalen-1-yl)-4′-(trifluoromethyl)biphenyl-4-sulfonamide], which “stability in biological media (HPLC peak area)” value [2] is on record?
**A.** stable up to 7 days at 37 °C

**Q.** What about the “ubiquitination / accumulation of ubiquitinated cellular proteins” value [6] of the same compound?
**A.** concentration-dependent increase in ubiquitination; also recorded: induced the accumulation of ubiquitinated cellular proteins

**Q.** What about the “mode of CT-L proteasome inhibition (reversible or irreversible)” value [4] of the same compound?
**A.** irreversibly; also recorded: irreversible

**Q.** What about the “recovery of CT-L activity during dialysis” value [4] of the same compound?
**A.** did not show any recovery

**Q.** With `O=S(=O)(Nc1cc(Sc2nnn[nH]2)c(O)c2ccccc12)c1ccc(-c2ccccc2)s1` [Compound 15f, N-(3-(1H-tetrazol-5-ylthio)-4-hydroxynaphthalen-1-yl)-5-phenylthiophene-2-sulfonamide] as the compound, how does the IC50 [1] read?
**A.** ~200 nM

**Q.** What about the “fold improved CT-L inhibitory activity” value ([1]; compared with compound 1) of the same compound?
**A.** up to 20 fold

**Q.** What about the “stability at room temperature” value [5] of the same compound?
**A.** stable at room temperature for up to two weeks

**Q.** With `O=S(=O)(Nc1cc(Sc2nnn[nH]2)c(O)c2ccccc12)c1ccc(Cl)c(Cl)c1` [Compound 36, N-(3-(1H-tetrazol-5-ylthio)-4-hydroxynaphthalen-1-yl)-3,4-dichlorobenzenesulfonamide] as the compound, how does the “selectivity CT-L versus T-L (in words)” value ([1]; in vitro) read?
**A.** equipotent against CT-L and T-L activities

**Q.** With `O=S(=O)(Nc1cc(Sc2ncn[nH]2)c(O)c2ccccc12)c1ccc(-c2ccc(F)cc2)cc1` [Compound 27, N-(3-(1H-1,2,4-triazol-3-ylthio)-4-hydroxynaphthalen-1-yl)-4′-fluorobiphenyl-4-sulfonamide] as the compound, how does the “fold improved CT-L inhibitory activity” value ([1]; compared with compound 1) read?
**A.** up to 20 fold

**Q.** With `O=S(=O)(Nc1cc(Sc2nnn[nH]2)c(O)c2ccccc12)c1ccc(Cl)cc1` [Compound 35, N-(3-(1H-tetrazol-5-ylthio)-4-hydroxynaphthalen-1-yl)-4-chlorobenzenesulfonamide] as the compound, how does the “selectivity CT-L versus T-L (in words)” value ([1]; in vitro) read?
**A.** equipotent against CT-L and T-L activities

**Q.** With `O=S(=O)(Nc1cc(Sc2nnn[nH]2)c(O)c2ccccc12)c1cccs1` [Compound 15d, N-(3-(1H-tetrazol-5-ylthio)-4-hydroxynaphthalen-1-yl)thiophene-2-sulfonamide] as the compound, how does the “selectivity CT-L versus T-L (in words)” value ([1]; in vitro) read?
**A.** more selective for T-L over CT-L
